# In BindingDB's records for doi:10.1021/jm0003900 (Ferring Research Institute, 2001):
# pKd: −log10 of the molar value. *1 amine or outer side, *2 acyl side, *3 side chain or, on linkers, in order; H or OH if unused. Where a SMILES comes first, the peptide text is derived from it. [ ]: non-standard residue; d: D form. Phe(4-NH(5-NH2triazol-3-yl)) = Nc1nc(Nc2ccc(C[C@H](N)C(=O)O)cc2)n[nH]1; X1 = Nc1nc(Nc2ccc(C[C@@H](N[*:1])C(=O)[*:2])cc2)n[nH]1; dPhe(4-Cl) = N[C@H](Cc1ccc(Cl)cc1)C(=O)O; d2Nal = N[C@H](Cc1ccc2ccccc2c1)C(=O)O; Lys(iPr) = CC(C)NCCCC[C@H](N)C(=O)O; d3Pal = N[C@H](Cc1cccnc1)C(=O)O
# Molecular target: T1, Gonadotropin-releasing hormone receptor (Homo sapiens, UniProt P30968)
# T1 sequence (P30968 whole entry): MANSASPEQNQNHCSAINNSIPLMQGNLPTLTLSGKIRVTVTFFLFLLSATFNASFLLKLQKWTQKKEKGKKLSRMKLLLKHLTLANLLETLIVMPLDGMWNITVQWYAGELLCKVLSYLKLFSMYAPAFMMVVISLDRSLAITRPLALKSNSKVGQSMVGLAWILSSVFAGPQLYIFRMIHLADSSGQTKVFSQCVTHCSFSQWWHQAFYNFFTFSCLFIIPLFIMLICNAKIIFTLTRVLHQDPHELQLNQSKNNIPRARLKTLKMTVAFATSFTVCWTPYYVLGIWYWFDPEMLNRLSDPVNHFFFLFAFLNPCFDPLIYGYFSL
# Assay: Competitive antagonism of GnRH-induced response in the reporter gene assay
# How it was run: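 Same HEK293 human GnRH receptor luciferase reporter cells. Seven-point GnRH curve (10 µM to 10 pM final) run in duplicate without or with four to five increasing compound concentrations (10 min preincubation, 37 °C), then 5 h and luminescence. GnRH EC50 at each level by four-parameter logistic fit, giving pA2; mean of two determinations in duplicate.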
row,pKd,SMILES
1,9.20,CC(=O)Nc1ccc(C[C@@H](NC(=O)[C@H](Cc2ccc(NC(=O)C3CNC(=O)N3)cc2)NC(=O)[C@H](CO)NC(=O)[C@@H](Cc2cccnc2)NC(=O)[C@@H](Cc2ccc(Cl)cc2)NC(=O)[C@@H](Cc2ccc3ccccc3c2)NC(C)=O)C(=O)N[C@@H](CC(C)C)C(=O)N[C@@H](CCCCNC(C)C)C(=O)N2CCC[C@H]2C(=O)N[C@H](C)C(N)=O)cc1 (stereo partly drawn) [Ac-D-Nal-[D-(pCl)Phe]-D-Pal-Ser-[Aph(Imz)]-D-[Aph(Ac)]-Leu-ILys-Pro-DAla-NH2]
2,8.80,CC(=O)N[C@H](Cc1ccc2ccccc2c1)C(=O)N[C@H](Cc1ccc(Cl)cc1)C(=O)N[C@H](Cc1cccnc1)C(=O)N[C@@H](CO)C(=O)N[C@@H](Cc1ccc(Nc2n[nH]c(N)n2)cc1)C(=O)N[C@H](Cc1ccc(Nc2n[nH]c(N)n2)cc1)C(=O)N[C@@H](CC(C)C)C(=O)N[C@@H](CCCCNC(C)C)C(=O)N1CCC[C@H]1C(=O)N[C@H](C)C(N)=O [Ac-D-Nal-[D-(pCl)Phe]-D-Pal-Ser-[Aph(Atz)]-D-[Aph(Atz)]-Leu-ILys-Pro-DAla-NH2] (Ac-[d2Nal][dPhe(4-Cl)][d3Pal]S[Phe(4-NH(5-NH2triazol-3-yl))][X1]L[Lys(iPr)]P[dA]-NH2)
